Reference: publication PMC4486254 (Bioorganic & medicinal chemistry, 2010)

System: HIV-1HXB2
Experiment: Replication assay
Format: cell-based
Details: at concentrations below 10 µM; MT-4 Luc system
How it was run: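 MT-4 cells stably transduced with a firefly luciferase cassette by a murine leukemia viral vector, constitutively expressing luciferase. 1 × 10^3 cells per well infected with HIV-1 HXB2 alongside various peptide concentrations. Cells lysed at 6–7 days post-infection; luciferase activity measured as chemiluminescence, in relative luciferase units. A retained signal indicates protection from virus-induced death; a drop indicates cytotoxicity.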

## Ac-QIFEHLAGIIQILRFLRI-R8-NH2 [control peptide isomer of 5]
  anti-HIV activity (in words): did not show anti-HIV activity
